{"source": "ChEMBL document CHEMBL1129984", "about": "“Synthesis and pharmacological characterization of enantiomerically pure muscarinic agonists: difluoromuscarines” (J Med Chem, 1997)", "key": {"Cavia porcellus [1]": {"organism": "Cavia porcellus", "assay": "Dissociation constant was evaluated on guinea pig bladder at M3 muscarinic receptor", "in_short": "(§1)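 Dissociation constants and relative efficacies derived from guinea pig tissue agonist responses by the Furchgott and Bursztyn method.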"}, "Cavia porcellus [2]": {"organism": "Cavia porcellus", "assay": "Dissociation constant was evaluated on guinea pig heart (force) at M2 muscarinic receptor", "in_short": "as §1"}, "Cavia porcellus [3]": {"organism": "Cavia porcellus", "assay": "Dissociation constant was evaluated on guinea pig heart (rate) at M2 muscarinic receptor", "in_short": "as §1"}, "Cavia porcellus [4]": {"organism": "Cavia porcellus", "assay": "Dissociation constant was evaluated on guinea pig ileum at M3 muscarinic receptor", "in_short": "as §1"}, "[5]": {"target": "Muscarinic acetylcholine receptor M3 (Cavia porcellus) (UniProt Q8VH26)", "sequence (Q8VH26 1-587)": "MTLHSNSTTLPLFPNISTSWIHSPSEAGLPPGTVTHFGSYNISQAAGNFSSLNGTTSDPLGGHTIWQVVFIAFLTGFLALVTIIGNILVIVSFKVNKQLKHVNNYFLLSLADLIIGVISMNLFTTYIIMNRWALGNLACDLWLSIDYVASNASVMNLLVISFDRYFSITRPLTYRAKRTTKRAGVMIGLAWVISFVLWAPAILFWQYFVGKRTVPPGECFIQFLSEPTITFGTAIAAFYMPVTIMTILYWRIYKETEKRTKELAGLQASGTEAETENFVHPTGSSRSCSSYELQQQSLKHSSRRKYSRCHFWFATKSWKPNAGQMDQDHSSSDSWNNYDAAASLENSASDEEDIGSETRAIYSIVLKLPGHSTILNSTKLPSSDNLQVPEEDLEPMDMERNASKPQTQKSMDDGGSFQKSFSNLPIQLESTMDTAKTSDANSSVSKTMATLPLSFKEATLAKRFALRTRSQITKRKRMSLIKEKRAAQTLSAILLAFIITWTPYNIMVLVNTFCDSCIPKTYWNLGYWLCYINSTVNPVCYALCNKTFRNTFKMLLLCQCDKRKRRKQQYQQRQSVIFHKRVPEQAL", "assay": "Intrinsic adtivitiy was measured by the ratio between the maximum response and the maximum response of muscarine in guinea pig bladder at Muscarinic acetylcholine receptor M3", "format": "functional", "in_short": "(§2)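 Isolated guinea pig tissues in PSS. Responses are expressed as a percentage of the maximal response in the control curve. Potency is given as pD₂ (−log ED₅₀, the agonist concentration producing 50% of maximal contraction). […] Parallel tissues received only (±)-muscarine to check sensitivity. 6–10 observations, mean ± SEM.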"}, "[6]": {"target": "Muscarinic acetylcholine receptor M3 (Cavia porcellus) (UniProt Q8VH26)", "assay": "Intrinsic adtivitiy was measured by the ratio between the maximum response and the maximum response of muscarine in guinea pig ileum at Muscarinic acetylcholine receptor M3", "format": "functional, tissue-based", "in_short": "as §2"}, "[7]": {"target": "T1, Muscarinic acetylcholine receptor M2 (Rattus norvegicus) (UniProt P10980)", "T1 sequence (whole entry)": "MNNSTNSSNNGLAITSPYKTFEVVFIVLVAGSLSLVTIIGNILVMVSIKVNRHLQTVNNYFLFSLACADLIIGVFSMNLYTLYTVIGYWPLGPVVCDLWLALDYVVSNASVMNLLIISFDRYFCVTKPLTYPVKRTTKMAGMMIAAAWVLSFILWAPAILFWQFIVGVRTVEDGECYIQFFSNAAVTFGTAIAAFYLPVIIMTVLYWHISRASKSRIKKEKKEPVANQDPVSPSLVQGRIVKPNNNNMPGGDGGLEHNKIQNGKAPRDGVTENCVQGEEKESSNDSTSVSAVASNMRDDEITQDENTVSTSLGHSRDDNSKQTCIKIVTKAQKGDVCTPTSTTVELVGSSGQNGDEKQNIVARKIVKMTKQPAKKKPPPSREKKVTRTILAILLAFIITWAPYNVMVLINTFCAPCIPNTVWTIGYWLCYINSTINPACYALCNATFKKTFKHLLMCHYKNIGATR", "assay": "Muscarinic potency was evaluated at cardiac Muscarinic acetylcholine receptor M2 mediating Bradycardia in the pithed rat (Decrease in heart rate)", "format": "functional", "in_short": "(§3)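 Pithed rats, artificially respired at 60 cycles/min, 1 mL/100 g, and equilibrated ≥30 min until heart rate was stable (basal 300 ± 8 beats/min). Agonists in 0.9% saline given iv at 0.1 mL/100 g, with full recovery between single doses. Heart rate measured from the carotid pressure pulse. ED₅₀ read graphically from dose–response curves. 5–9 observations, mean ± SEM.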"}, "[8]": {"target": "Muscarinic acetylcholine receptor M3 (Cavia porcellus) (UniProt Q8VH26)", "assay": "Muscarinic potency was evaluated on guinea pig bladder at Muscarinic acetylcholine receptor M3 (expressed as -logED50)", "format": "functional", "in_short": "as §2"}, "[9]": {"target": "Muscarinic acetylcholine receptor M3 (Cavia porcellus) (UniProt Q8VH26)", "assay": "Muscarinic potency was evaluated on guinea pig ileum at Muscarinic acetylcholine receptor M3 (expressed as -logED50)", "format": "functional, tissue-based", "in_short": "as §2"}, "[10]": {"target": "Muscarinic acetylcholine receptor M3 (Cavia porcellus) (UniProt Q8VH26)", "assay": "Relative efficacy was evaluated on guinea pig bladder at Muscarinic acetylcholine receptor M3", "format": "functional", "in_short": "as §1"}, "[11]": {"target": "Muscarinic acetylcholine receptor M3 (Cavia porcellus) (UniProt Q8VH26)", "assay": "Relative efficacy was evaluated on guinea pig ileum at Muscarinic acetylcholine receptor M3", "format": "functional, tissue-based", "in_short": "as §1"}, "[12]": {"target": "T2, Muscarinic acetylcholine receptor M2 (Homo sapiens) (UniProt P08172)", "T2 sequence (whole entry)": "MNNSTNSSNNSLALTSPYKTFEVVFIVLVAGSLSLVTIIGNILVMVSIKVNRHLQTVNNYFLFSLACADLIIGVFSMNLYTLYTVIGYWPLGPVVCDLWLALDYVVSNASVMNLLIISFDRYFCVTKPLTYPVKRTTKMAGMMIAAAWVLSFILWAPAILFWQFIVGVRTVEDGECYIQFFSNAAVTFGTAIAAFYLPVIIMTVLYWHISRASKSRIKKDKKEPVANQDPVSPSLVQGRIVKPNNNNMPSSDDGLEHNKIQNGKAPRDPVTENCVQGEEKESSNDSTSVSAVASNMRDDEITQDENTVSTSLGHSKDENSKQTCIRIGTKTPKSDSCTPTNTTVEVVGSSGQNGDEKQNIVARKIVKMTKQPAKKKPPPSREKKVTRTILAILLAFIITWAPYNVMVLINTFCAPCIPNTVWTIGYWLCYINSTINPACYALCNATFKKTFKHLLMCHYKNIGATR", "assay": "Relative efficacy was evaluated on guinea pig heart (rate) at Muscarinic acetylcholine receptor M2", "format": "functional", "details": "Cavia porcellus; target entry is the homologue from another species", "in_short": "as §1"}, "[13]": {"target": "T2, Muscarinic acetylcholine receptor M2 (Homo sapiens)", "assay": "Relative efficacy was evaluated on guinea pig heart (force) at Muscarinic acetylcholine receptor M2", "format": "functional", "details": "Cavia porcellus; target entry is the homologue from another species", "in_short": "as §1"}, "[14]": {"target": "T3, Muscarinic acetylcholine receptor M1 (Rattus norvegicus) (UniProt P08482)", "T3 sequence (whole entry)": "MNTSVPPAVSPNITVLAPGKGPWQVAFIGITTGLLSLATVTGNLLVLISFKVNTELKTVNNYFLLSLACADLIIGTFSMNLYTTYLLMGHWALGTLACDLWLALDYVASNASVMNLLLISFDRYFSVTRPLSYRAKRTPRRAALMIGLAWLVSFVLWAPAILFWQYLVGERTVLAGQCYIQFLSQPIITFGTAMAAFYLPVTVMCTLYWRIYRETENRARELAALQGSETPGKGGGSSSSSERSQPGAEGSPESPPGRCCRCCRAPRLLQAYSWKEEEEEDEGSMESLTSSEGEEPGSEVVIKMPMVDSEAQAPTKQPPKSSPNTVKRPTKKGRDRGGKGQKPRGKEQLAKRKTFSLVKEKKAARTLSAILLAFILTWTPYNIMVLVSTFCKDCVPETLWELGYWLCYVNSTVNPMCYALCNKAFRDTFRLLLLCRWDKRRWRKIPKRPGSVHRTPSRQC", "assay": "Muscarinic potency was evaluated at ganglionic Muscarinic acetylcholine receptor M1 mediating Tachycardia in the pithed rat (Increase in heart rate)", "in_short": "as §3"}, "[15]": {"tested_on": "Muscarinic acetylcholine receptor M2 (Cavia porcellus)", "assay": "Muscarinic potency was evaluated on guinea pig heart (rate) at Muscarinic acetylcholine receptor M2"}, "[16]": {"tested_on": "Muscarinic acetylcholine receptor M2 (Cavia porcellus)", "assay": "Muscarinic potency was evaluated on guinea pig heart (force) at Muscarinic acetylcholine receptor M2 (expressed as -logED50)"}, "[17]": {"tested_on": "Muscarinic acetylcholine receptor M2 (Cavia porcellus)", "assay": "Intrinsic activity was measured as the ratio between the maximum response and the maximum response of muscarine in guinea pig heart at Muscarinic acetylcholine receptor M2"}}}
{"smiles": "C[C@H]1O[C@@H](C[N+](C)(C)C)CC1(F)F", "values": [{"measurement": "-Log Kd", "setting": "Cavia porcellus [1]", "value": 3.71}, {"measurement": "-Log Kd", "setting": "Cavia porcellus [2]", "value": 3.64}, {"measurement": "-Log Kd", "setting": "Cavia porcellus [3]", "value": 3.48}, {"measurement": "-Log Kd", "setting": "Cavia porcellus [4]", "value": 4.47}, {"measurement": "Intrinsic activity", "setting": "[5]", "value": 0.95}, {"measurement": "Intrinsic activity", "setting": "[6]", "value": 0.98}, {"measurement": "ED50", "setting": "[7]", "value": 0.274, "unit": "mg/kg"}, {"measurement": "pD2", "setting": "[8]", "value": 3.82}, {"measurement": "pD2", "setting": "[9]", "value": 5.53}, {"measurement": "Relative efficacy", "setting": "[10]", "value": 0.2}, {"measurement": "Relative efficacy", "setting": "[11]", "value": 0.8}, {"measurement": "Relative efficacy", "setting": "[12]", "value": 10}, {"measurement": "Relative efficacy", "setting": "[13]", "value": 1.3}, {"measurement": "ED50", "setting": "[14]", "value": 0.1, "unit": "mg/kg"}, {"measurement": "-Log ED50", "setting": "[15]", "value": 6.31}, {"measurement": "pD2", "setting": "[16]", "value": 5.76}, {"measurement": "Intrinsic activity", "setting": "[17]", "value": 0.97}]}
{"smiles": "C[C@@H]1O[C@@H](C[N+](C)(C)C)CC1(F)F", "values": [{"measurement": "Intrinsic activity", "setting": "[5]", "value": 1}, {"measurement": "Intrinsic activity", "setting": "[6]", "value": 0.97}, {"measurement": "pD2", "setting": "[8]", "value": 4.16}, {"measurement": "pD2", "setting": "[9]", "value": 5.33}, {"measurement": "pD2", "setting": "[16]", "value": 6.28}, {"measurement": "Intrinsic activity", "setting": "[17]", "value": 1}]}
{"smiles": "C[C@@H]1O[C@H](C[N+](C)(C)C)C[C@H]1O", "note": "(racemic) [MUSCARINE]", "values": [{"measurement": "-Log Kd", "setting": "Cavia porcellus [1]", "value": 4.62}, {"measurement": "-Log Kd", "setting": "Cavia porcellus [4]", "value": 5.95}, {"measurement": "Intrinsic activity", "setting": "[6]", "value": 1}, {"measurement": "pD2", "setting": "[8]", "value": 5.69}, {"measurement": "pD2", "setting": "[9]", "value": 7.1}]}
{"smiles": "C[C@@H]1O[C@H](C[N+](C)(C)C)CC1(F)F", "values": [{"measurement": "-Log Kd", "setting": "Cavia porcellus [1]", "value": 4.4}, {"measurement": "-Log Kd", "setting": "Cavia porcellus [2]", "value": 4.37}, {"measurement": "-Log Kd", "setting": "Cavia porcellus [3]", "value": 3.39}, {"measurement": "-Log Kd", "setting": "Cavia porcellus [4]", "value": 4.7}, {"measurement": "Intrinsic activity", "setting": "[5]", "value": 0.83}, {"measurement": "Intrinsic activity", "setting": "[6]", "value": 0.99}, {"measurement": "ED50", "setting": "[7]", "value": 0.14, "unit": "mg/kg"}, {"measurement": "pD2", "setting": "[8]", "value": 5.23}, {"measurement": "pD2", "setting": "[9]", "value": 5.8}, {"measurement": "Relative efficacy", "setting": "[10]", "value": 0.6}, {"measurement": "Relative efficacy", "setting": "[11]", "value": 0.9}, {"measurement": "Relative efficacy", "setting": "[12]", "value": 23}, {"measurement": "Relative efficacy", "setting": "[13]", "value": 1.6}, {"measurement": "ED50", "setting": "[14]", "value": 0.05, "unit": "mg/kg"}, {"measurement": "-Log ED50", "setting": "[15]", "value": 6.58}, {"measurement": "pD2", "setting": "[16]", "value": 6.56}, {"measurement": "Intrinsic activity", "setting": "[17]", "value": 1}]}
{"smiles": "C[C@@H]1O[C@H](C[N+](C)(C)C)C[C@H]1F", "values": [{"measurement": "-Log Kd", "setting": "Cavia porcellus [1]", "value": 4.39}, {"measurement": "-Log Kd", "setting": "Cavia porcellus [2]", "value": 4.67}, {"measurement": "-Log Kd", "setting": "Cavia porcellus [3]", "value": 5.77}, {"measurement": "-Log Kd", "setting": "Cavia porcellus [4]", "value": 5.72}, {"measurement": "Intrinsic activity", "setting": "[5]", "value": 0.88}, {"measurement": "Intrinsic activity", "setting": "[6]", "value": 0.95}, {"measurement": "ED50", "setting": "[7]", "value": 0.0235, "unit": "mg/kg"}, {"measurement": "pD2", "setting": "[8]", "value": 5.66}, {"measurement": "pD2", "setting": "[9]", "value": 7.36}, {"measurement": "Relative efficacy", "setting": "[10]", "value": 1.5}, {"measurement": "Relative efficacy", "setting": "[11]", "value": 3}, {"measurement": "Relative efficacy", "setting": "[12]", "value": 0.2}, {"measurement": "Relative efficacy", "setting": "[13]", "value": 1.2}, {"measurement": "ED50", "setting": "[14]", "value": 0.0045, "unit": "mg/kg"}, {"measurement": "-Log ED50", "setting": "[15]", "value": 6.87}, {"measurement": "pD2", "setting": "[16]", "value": 6.73}, {"measurement": "Intrinsic activity", "setting": "[17]", "value": 0.98}]}
{"smiles": "C[C@H]1O[C@H](C[N+](C)(C)C)CC1(F)F", "values": [{"measurement": "Intrinsic activity", "setting": "[5]", "value": 0.67}, {"measurement": "Intrinsic activity", "setting": "[6]", "value": 0.99}, {"measurement": "pD2", "setting": "[8]", "value": 3.95}, {"measurement": "pD2", "setting": "[9]", "value": 4.85}, {"measurement": "pD2", "setting": "[16]", "value": 5.77}, {"measurement": "Intrinsic activity", "setting": "[17]", "value": 0.98}]}
